Test results from BindingDB's records for doi:10.1021/acs.jmedchem.8b00566 (Research Triangle Institute, 2018).

How the values were obtained:
[1] = biological target: T1, Sodium-dependent serotonin transporter (Homo sapiens, UniProt P31645); assay: Inhibition of human SERT expressed in HEK293 cells assessed as reduction in SERT-mediated substrate uptake after 30 mins by fluorescence-based assay
Summary of the method: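 HEK293 cells stably expressing human SERT were plated at 15000 cells/well in DMEM + 1% dialyzed FBS for at least 6 h. Medium was replaced with 20 mM HEPES/HBSS pH 7.4 and drug was added for 30 min at 37 °C. Fluorescent uptake dye was then added and read after 30 min at 37 °C (ex 440/em 520 nm). IC50 came from nonlinear regression of fluorescence versus concentration.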

[2] = biological target: Kappa-type opioid receptor (Homo sapiens, UniProt P41145); assay: Binding affinity to human full length KOR after 60 mins by radioligand-based scintillation counting
Chain of Kappa-type opioid receptor (P41145 whole entry): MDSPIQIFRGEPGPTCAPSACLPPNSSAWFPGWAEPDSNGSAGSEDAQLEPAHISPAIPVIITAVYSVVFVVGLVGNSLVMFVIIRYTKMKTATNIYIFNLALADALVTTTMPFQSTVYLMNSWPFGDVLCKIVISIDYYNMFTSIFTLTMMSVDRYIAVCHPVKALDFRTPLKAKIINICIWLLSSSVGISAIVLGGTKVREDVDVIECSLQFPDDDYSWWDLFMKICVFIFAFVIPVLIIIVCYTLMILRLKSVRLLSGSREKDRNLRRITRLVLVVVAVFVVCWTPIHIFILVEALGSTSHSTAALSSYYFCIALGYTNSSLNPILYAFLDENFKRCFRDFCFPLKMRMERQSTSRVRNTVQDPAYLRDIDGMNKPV
Summary of the method: (§1)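 Outsourced radioligand displacement panel run to the provider's standard protocols. Full concentration–displacement curves were run in duplicate. IC50 came from nonlinear regression. Ki was calculated by Cheng–Prusoff from the IC50, the radioligand concentration and historical Kd values of the ligand.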

[3] = biological target: T1, Sodium-dependent serotonin transporter; assay: Displacement of [3H]-Paroxetine from recombinant human full length SERT after 60 mins by scintillation counting; summary of the method: as §1

T1 sequence (P31645 whole entry): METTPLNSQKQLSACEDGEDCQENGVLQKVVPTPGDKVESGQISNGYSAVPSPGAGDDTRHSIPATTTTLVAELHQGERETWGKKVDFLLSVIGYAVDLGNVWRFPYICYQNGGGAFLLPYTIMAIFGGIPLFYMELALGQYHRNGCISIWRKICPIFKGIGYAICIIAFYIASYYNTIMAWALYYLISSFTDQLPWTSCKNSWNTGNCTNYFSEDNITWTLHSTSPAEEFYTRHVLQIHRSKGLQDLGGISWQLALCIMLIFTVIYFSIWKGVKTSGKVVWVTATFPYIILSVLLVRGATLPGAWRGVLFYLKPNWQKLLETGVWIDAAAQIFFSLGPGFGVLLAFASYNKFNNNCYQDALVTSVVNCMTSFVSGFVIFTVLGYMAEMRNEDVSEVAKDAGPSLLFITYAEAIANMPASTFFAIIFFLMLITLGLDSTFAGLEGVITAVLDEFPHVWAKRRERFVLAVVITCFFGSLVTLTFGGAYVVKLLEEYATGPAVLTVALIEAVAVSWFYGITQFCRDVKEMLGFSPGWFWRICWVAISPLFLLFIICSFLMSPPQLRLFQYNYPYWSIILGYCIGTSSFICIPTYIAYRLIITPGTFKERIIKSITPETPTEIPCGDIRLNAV

With `COCc1ccc(-c2ccc(N(C[C@@H](N)[C@@H](C)OC)C(=O)[C@@H]3C[C@H]3c3ccccn3)cc2)cc1` the IC50 [1] was 25100 nM, the Ki [2] was 2290 nM and the Ki [3] was 750 nM.
